Reference: ChEMBL document CHEMBL5032510, “Identification of Novel Fused Heteroaromatics-Based MALT1 Inhibitors by High-Throughput Screening to Treat B Cell Lymphoma” (J Med Chem, 2021)
Activity calls are given as the source filed them. No cut-off for these calls is given here.

What was measured:
TMD8 [1] = experiment: Antiproliferative activity against human TMD8 cells assessed as inhibition of cell growth incubated for 72 hrs by Celltiter-Glo luminescent assay; assay type: functional
Outline: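 Exponentially growing cells were seeded at 1 × 10⁴ per 100 μL. HBL-1 and TMD8 were kept in RPMI with 10% FBS, 2 mM glutamine and 10 mM HEPES; OCI-LY1 in Iscove's medium with 20% FBS; all at 37 °C and 5% CO2. Cells were exposed to DMSO or 2-fold serial dilutions from 100 μM for 72 h, in triplicate on one plate. CellTiter-Glo luminescence was read after 1 h. Growth inhibition was calculated against control, accounting for initial cell number, and GI50 was fitted.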

[2] = Induction of apoptosis in human HBL1 cells assessed as early apoptotic cells at 5 uM measured after 24 hrs by Annexin V-FITC/ Propidium iodide staining based flow cytometry (reference value: 4.85%); assay type: functional
[3] = Induction of apoptosis in human HBL1 cells assessed as early apoptotic cells at 10 uM measured after 24 hrs by Annexin V-FITC/ Propidium iodide staining based flow cytometry (reference value: 4.85%); assay type: functional
[4] = Induction of apoptosis in human HBL1 cells assessed as dead cells at 5 uM measured after 24 hrs by Annexin V-FITC/ Propidium iodide staining based flow cytometry (reference value: 2.32%); assay type: functional
TMD8 [5] = experiment: Induction of apoptosis in human TMD8 cells assessed as early apoptotic cells at 5 uM measured after 24 hrs by Annexin V-FITC/ Propidium iodide staining based flow cytometry (reference value: 6.97%); assay type: functional
TMD8 [6] = experiment: Induction of apoptosis in human TMD8 cells assessed as late apoptotic cells at 2 uM measured after 24 hrs by Annexin V-FITC/ Propidium iodide staining based flow cytometry (reference value: 2.19%); assay type: functional
TMD8 [7] = experiment: Induction of apoptosis in human TMD8 cells assessed as late apoptotic cells at 5 uM measured after 24 hrs by Annexin V-FITC/ Propidium iodide staining based flow cytometry (reference value: 2.19%); assay type: functional
TMD8 [8] = experiment: Induction of apoptosis in human TMD8 cells assessed as late apoptotic cells at 10 uM measured after 24 hrs by Annexin V-FITC/ Propidium iodide staining based flow cytometry (reference value: 2.19%); assay type: functional
TMD8 [9] = experiment: Induction of apoptosis in human TMD8 cells assessed as dead cells at 2 uM measured after 24 hrs by Annexin V-FITC/ Propidium iodide staining based flow cytometry (reference value: 0%); assay type: functional
TMD8 [10] = experiment: Induction of apoptosis in human TMD8 cells assessed as dead cells at 5 uM measured after 24 hrs by Annexin V-FITC/ Propidium iodide staining based flow cytometry (reference value: 0 %); assay type: functional
OCI-Ly1 [11] = experiment: Induction of apoptosis in human OCI-Ly1 cells assessed as viable cells at 10 uM measured after 24 hrs by Annexin V-FITC/ Propidium iodide staining based flow cytometry (reference value: 97.8%); assay type: functional; conditions: read-out: Activity
OCI-Ly1 [12] = experiment: Induction of apoptosis in human OCI-Ly1 cells assessed as late apoptotic cells at 2 uM measured after 24 hrs by Annexin V-FITC/ Propidium iodide staining based flow cytometry (reference value: 0.548%); assay type: functional
OCI-Ly1 [13] = experiment: Induction of apoptosis in human OCI-Ly1 cells assessed as dead cells at 10 uM measured after 24 hrs by Annexin V-FITC/ Propidium iodide staining based flow cytometry (reference value: 0.365%); assay type: functional
HBL1 [14] = experiment: Induction of apoptosis in human HBL1 cells assessed as increase in cleaved PARP level measured after 12 hrs by Western blot analysis; assay type: functional, cell-based
Outline: (§1)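 HBL1, TMD8 or OCI-LY1 cells were exposed to DMSO or compound for 12 h. Cleaved PARP and caspase-3 were probed by western blot with HRP-conjugated secondary antibodies and chemiluminescent detection. Each lane held 20−75 μg total protein.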

HBL1 [15] = experiment: Induction of apoptosis in human HBL1 cells assessed as increase in cleaved caspase 3 level measured after 12 hrs by Western blot analysis; assay type: functional, cell-based; outline: as §1
OCI-Ly1 [16] = experiment: Induction of apoptosis in human OCI-Ly1 cells assessed as increase in cleaved PARP level at 2 to 5 uM measured after 12 hrs by Western blot analysis; assay type: functional, cell-based; conditions: dose 2-5 µM; outline: as §1
[17] = target: Nuclear factor NF-kappa-B complex (Homo sapiens) (UniProt Q00653+P19838+Q04206); experiment: Inhibition of NF-kappaB signalling in human HBL1 cells assessed as reduction in phosphorylation of IkappaB-alpha at 8 uM preincubated for 30 mins followed by proteosome inhibitor MG-132 addition and measured after 2 hrs by Western blot analysis; assay type: cell-based; conditions: time 2.5 hrs
Outline: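 HBL1 cells were pretreated with compound (4 and 8 μM) for 30 min, then given 10 μM MG-132 for 2 h. Phospho-IκBα, IκBα and RelB were probed by western blot, with β-actin as loading control. Each lane held 20−75 μg total protein, with chemiluminescent detection.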

[18] = Induction of apoptosis in human HBL1 cells assessed as late apoptosis at 10 uM measured after 24 hrs by Annexin V-FITC/ Propidium iodide staining based flow cytometry (reference value: 4.77%); assay type: functional
[19] = Half life in CD-1 mouse at 10 mg/kg, po by LC-MS/MS analysis; assay type: ADME, organism-based; conditions: in vivo
Outline: (§2)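 Compound formulated in 5% DMSO + 5% Tween-80 in 90% saline and given to male ICR (CD-1) mice (n = 9) at 10 mg/kg po, 1 mg/kg ip or 1 mg/kg iv. Blood was drawn via the jugular vein at set time points and held on ice. Plasma was separated by centrifugation and stored at −80 °C before PK parameters were derived.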

[20] = Half life in CD-1 mouse at 1 mg/kg, ip by LC-MS/MS analysis; assay type: ADME, organism-based; conditions: in vivo; outline: as §2
[21] = AUC (0 to t) in CD-1 mouse at 1 mg/kg, ip by LC-MS/MS analysis; assay type: ADME, organism-based; parameters: dose 1 mg/kg; conditions: in vivo; outline: as §2
[22] = Apparent volume of distribution in CD-1 mouse at 1 mg/kg, iv by LC-MS/MS analysis; assay type: ADME, organism-based; conditions: in vivo, read-out: Vz; outline: as §2
[23] = Toxicity in NCG mouse xenografted with human TMD8 cells assessed as emaciation at 30 mg/kg/day, ip measured for 13 days; conditions: in vivo, 312 h
[24] = Toxicity in NCG mouse xenografted with human TMD8 cells assessed as body weight loss at 30 mg/kg/day, ip measured for 13 days; conditions: in vivo, 312 h

Chain of Nuclear factor NF-kappa-B complex (Homo sapiens) (P19838 whole entry, looked up): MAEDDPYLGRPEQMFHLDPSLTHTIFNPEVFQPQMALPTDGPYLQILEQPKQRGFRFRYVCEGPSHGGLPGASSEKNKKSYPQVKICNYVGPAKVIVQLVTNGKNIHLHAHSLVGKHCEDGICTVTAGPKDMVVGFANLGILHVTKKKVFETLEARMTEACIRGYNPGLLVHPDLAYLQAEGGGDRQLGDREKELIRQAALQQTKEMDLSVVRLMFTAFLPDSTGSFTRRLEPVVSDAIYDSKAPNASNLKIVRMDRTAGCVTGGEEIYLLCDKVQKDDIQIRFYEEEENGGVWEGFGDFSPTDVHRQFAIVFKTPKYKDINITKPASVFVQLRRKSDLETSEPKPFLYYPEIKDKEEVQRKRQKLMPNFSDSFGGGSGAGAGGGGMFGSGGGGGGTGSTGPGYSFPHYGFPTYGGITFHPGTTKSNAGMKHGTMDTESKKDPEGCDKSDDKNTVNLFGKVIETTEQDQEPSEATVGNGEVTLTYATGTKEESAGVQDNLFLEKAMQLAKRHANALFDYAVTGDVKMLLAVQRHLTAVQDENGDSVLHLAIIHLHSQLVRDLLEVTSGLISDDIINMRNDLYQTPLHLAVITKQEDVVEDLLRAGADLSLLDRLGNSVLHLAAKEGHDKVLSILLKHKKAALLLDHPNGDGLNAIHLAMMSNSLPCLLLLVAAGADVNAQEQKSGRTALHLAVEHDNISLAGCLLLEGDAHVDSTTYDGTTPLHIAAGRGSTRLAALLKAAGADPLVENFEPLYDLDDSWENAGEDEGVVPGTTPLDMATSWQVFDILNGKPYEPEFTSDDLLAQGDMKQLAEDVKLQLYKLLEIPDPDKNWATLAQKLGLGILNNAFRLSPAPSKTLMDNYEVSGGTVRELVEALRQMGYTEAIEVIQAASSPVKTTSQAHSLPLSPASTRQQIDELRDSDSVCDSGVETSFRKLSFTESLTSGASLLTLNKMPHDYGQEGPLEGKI
Chain of Nuclear factor NF-kappa-B complex (Homo sapiens) (Q00653 whole entry, looked up): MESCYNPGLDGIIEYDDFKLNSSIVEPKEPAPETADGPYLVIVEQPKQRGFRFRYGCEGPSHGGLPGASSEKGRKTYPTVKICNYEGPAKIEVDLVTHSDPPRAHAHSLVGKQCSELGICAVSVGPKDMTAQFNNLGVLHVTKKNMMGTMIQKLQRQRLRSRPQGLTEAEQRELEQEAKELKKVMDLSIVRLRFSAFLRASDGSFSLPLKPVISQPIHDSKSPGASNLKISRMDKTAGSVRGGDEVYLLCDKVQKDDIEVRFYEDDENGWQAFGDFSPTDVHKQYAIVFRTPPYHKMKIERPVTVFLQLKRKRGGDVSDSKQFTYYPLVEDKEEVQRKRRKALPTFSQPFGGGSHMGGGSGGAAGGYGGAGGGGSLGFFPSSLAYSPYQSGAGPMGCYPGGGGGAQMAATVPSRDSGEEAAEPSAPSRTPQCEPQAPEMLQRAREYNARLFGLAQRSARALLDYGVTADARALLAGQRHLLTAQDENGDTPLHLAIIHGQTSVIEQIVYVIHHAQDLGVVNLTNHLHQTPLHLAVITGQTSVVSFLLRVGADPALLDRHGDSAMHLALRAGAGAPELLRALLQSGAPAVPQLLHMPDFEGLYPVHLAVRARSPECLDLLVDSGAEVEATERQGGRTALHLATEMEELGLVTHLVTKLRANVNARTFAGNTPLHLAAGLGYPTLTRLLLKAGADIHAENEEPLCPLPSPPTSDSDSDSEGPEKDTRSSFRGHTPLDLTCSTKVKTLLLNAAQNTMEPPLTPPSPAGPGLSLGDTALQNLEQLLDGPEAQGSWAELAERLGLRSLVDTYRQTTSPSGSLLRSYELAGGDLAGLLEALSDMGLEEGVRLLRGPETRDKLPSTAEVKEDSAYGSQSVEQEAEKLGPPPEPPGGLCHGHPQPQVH
Chain of Nuclear factor NF-kappa-B complex (Homo sapiens) (Q04206 whole entry, looked up): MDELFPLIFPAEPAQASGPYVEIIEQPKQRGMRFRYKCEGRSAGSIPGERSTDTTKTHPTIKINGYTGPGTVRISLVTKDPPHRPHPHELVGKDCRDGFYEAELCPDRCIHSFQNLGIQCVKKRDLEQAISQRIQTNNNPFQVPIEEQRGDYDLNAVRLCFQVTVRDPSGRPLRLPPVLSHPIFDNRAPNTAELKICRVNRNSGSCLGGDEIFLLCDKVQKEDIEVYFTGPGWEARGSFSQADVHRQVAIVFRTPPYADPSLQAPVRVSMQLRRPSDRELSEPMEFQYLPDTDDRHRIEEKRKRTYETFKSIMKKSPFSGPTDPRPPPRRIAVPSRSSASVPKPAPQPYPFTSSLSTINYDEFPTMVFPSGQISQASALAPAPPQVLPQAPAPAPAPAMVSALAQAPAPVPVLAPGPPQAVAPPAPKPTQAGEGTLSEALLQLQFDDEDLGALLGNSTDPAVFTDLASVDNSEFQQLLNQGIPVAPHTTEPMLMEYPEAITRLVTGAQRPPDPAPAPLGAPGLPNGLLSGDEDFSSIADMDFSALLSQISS

In the case of `COc1ccc(OC)c(NC(=O)c2sc(=S)n(-c3ccc(C(F)(F)F)cc3)c2NC(=O)CCl)c1`, the GI50 (TMD8 [1]) was 400 nM, the Activity [2] was 42.1% and the Activity [3] was 57.8%. For the same molecule, the Activity [4] was 1.8%, the Activity (TMD8 [5]) was 58.9% and the Activity (TMD8 [6]) was 2.54%. For the same molecule, the Activity (TMD8 [7]) was 25.7%, the Activity (TMD8 [8]) was 42.7% and the Activity (TMD8 [9]) was 0.048%. For the same molecule, the Activity (TMD8 [10]) was 0.422%, the viability at 10 µM (OCI-Ly1 [11]) was 95.5% and the Activity (OCI-Ly1 [12]) was 0.688%. The Activity (OCI-Ly1 [13]) was 0.337%, the Activity (HBL1 [14]) was “Dose-Dependent Effect” and the Activity (HBL1 [15]) was “Dose-Dependent Effect”. The Activity (OCI-Ly1 [16]) was “inactive”, the inhibition [17] was “Active” and the Activity [18] was 35%. It also gave a half-life [19] of 2.83 h, a half-life [20] of 4.5 h and an AUC(0-t) [21] of 732 ng·h/mL. For the same molecule, the Vd [22] was 4.82 L/kg, the Activity [23] was “Non-Toxic” and the Activity [24] was “Non-Toxic”.
